Test results: ChEMBL document CHEMBL1127464, “Inhibitors of HIV-1 proteinase containing 2-heterosubstituted 4-amino-3-hydroxy-5-phenylpentanoic acid: synthesis, enzyme inhibition, and antiviral activity” (J Med Chem, 1994)

How the values were obtained:
[1] = test system: Human immunodeficiency virus 1; experiment: Antiviral activity by observing cytopathic effect induced by HIV-1 strain IIIB in de novo infected MT-4 cells; type: functional, organism-based; settings: Human immunodeficiency virus 1, MT4
[2] = target: Human immunodeficiency virus type 1 protease (Human immunodeficiency virus 1, UniProt Q72874); experiment: Inhibitory constant against HIV-1 protease
How it was run: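 HIV-1 proteinase expressed in E. coli JM 105 and purified to homogeneity. Initial rates were taken from the absorbance decrease at 298 nm. IC50 came from a fit of the initial velocities. Ki was derived from IC50 accounting for enzyme, substrate and Km. Mean of two determinations.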

| Compound | IC50 [1] | Ki [2] |
| --- | --- | --- |
| CC(C)[C@H](NC(=O)[C@H](NCc1ccccc1)[C@H](O)[C@H](Cc1ccccc1)NC(=O)[C@@H](NC(=O)OCc1ccccc1)c1ccccc1)C(=O)NCc1ccccc1 | > 3000 nM | 51 nM |
| CC(C)C[C@H](NC(=O)OCc1ccccc1)C(=O)N[C@@H](Cc1ccccc1)[C@@H](O)[C@@H](NCc1ccccc1)C(=O)N[C@H](C(=O)NCc1ccccc1)C(C)C | > 3000 nM | 65 nM |
| CC(C)[C@H](NC(=O)OCc1ccccc1)C(=O)N[C@@H](Cc1ccccc1)[C@@H](O)[C@@H](NCc1ccccc1)C(=O)N[C@@H](C(=O)NCc1ccccc1)C(C)(C)C.CC(C)[C@H](NC(=O)OCc1ccccc1)C(=O)N[C@@H](Cc1ccccc1)[C@@H](O)[C@@H](NCc1ccccc1)C(=O)N[C@H](C(=O)NCc1ccccc1)C(C)(C)C (stereo in doubt; 32(5:1)) | – | 20 nM |
| CCOC(=O)[C@@H](NC(=O)[C@H](NCc1ccccc1)[C@H](O)[C@H](Cc1ccccc1)NC(=O)[C@@H](NC(=O)OCc1ccccc1)C(C)C)C(C)C | > 3000 nM | 1200 nM |
| CC(C)[C@H](NC(=O)OCc1ccccc1)C(=O)N[C@@H](Cc1ccccc1)[C@@H](O)[C@@H](NCc1ccc(Br)cc1)C(=O)N[C@H](C(=O)NCc1ccccc1)C(C)C | 350 nM | 23 nM |
| CC[C@@H](C)[C@H](NC(=O)OCc1ccccc1)C(=O)N[C@@H](Cc1ccccc1)[C@@H](O)[C@@H](NCc1ccccc1)C(=O)N[C@H](C(=O)NCc1ccccc1)C(C)C | > 3000 nM | 8.3 nM |
| CC(C)[C@H](NC(=O)[C@H](NCc1ccccc1)[C@H](O)[C@H](Cc1ccccc1)NC(=O)[C@H](C)NC(=O)OCc1ccccc1)C(=O)NCc1ccccc1 | > 3000 nM | 34 nM |
| CC(C)[C@H](NC(=O)OCc1ccccc1)C(=O)N[C@@H](Cc1ccccc1)[C@@H](O)[C@@H](NCc1ccccc1)C(=O)N[C@H](C(=O)NC(C)(C)C)C(C)C | > 3000 nM | 72 nM |
| CC(C)[C@H](NC(=O)CCc1nc2ccccc2[nH]1)C(=O)N[C@@H](Cc1ccccc1)[C@@H](O)[C@@H](NCc1ccccc1)C(=O)N[C@H](C(=O)NCc1ccccc1)C(C)C | 180 nM | 9.9 nM |
| CC(C)[C@H](NC(=O)[C@H](NCc1ccccc1)[C@H](O)[C@H](Cc1ccccc1)NC(=O)[C@H](CC(N)=O)NC(=O)OCc1ccccc1)C(=O)NCc1ccccc1 | 1010 nM | 10.4 nM |
| CC(C)[C@H](NC(=O)OCc1ccccc1)C(=O)N[C@@H](Cc1ccccc1)[C@@H](O)[C@@H](NCc1ccccc1)C(=O)N[C@@H](C(=O)NCc1ccccc1)C(C)(C)C.CC(C)[C@H](NC(=O)OCc1ccccc1)C(=O)N[C@@H](Cc1ccccc1)[C@@H](O)[C@@H](NCc1ccccc1)C(=O)N[C@H](C(=O)NCc1ccccc1)C(C)(C)C (stereo in doubt; 33(4:1)) | > 3000 nM | > 3000 nM |
| CC[C@H](C)[C@H](NC(=O)[C@H](NCc1ccccc1)[C@H](O)[C@H](Cc1ccccc1)NC(=O)[C@@H](NC(=O)OCc1ccccc1)C(C)C)C(=O)NCc1ccccc1 | > 3000 nM | > 3000 nM |
| CC(C)[C@H](NC(=O)[C@H](NCc1ccccc1)[C@H](O)[C@H](Cc1ccccc1)NC(=O)[C@H](Cc1c[nH]c2ccccc12)NC(=O)OCc1ccccc1)C(=O)NCc1ccccc1 | > 3000 nM | 200 nM |
| CCCCN[C@@H](C(=O)N[C@H](C(=O)NCc1ccccc1)C(C)C)[C@H](O)[C@H](Cc1ccccc1)NC(=O)[C@@H](NC(=O)OCc1ccccc1)C(C)C | > 3000 nM | 23 nM |
| CC(C)[C@H](NC(=O)[C@H](NCc1ccccc1)[C@H](O)[C@H](Cc1ccccc1)NC(=O)[C@H](CCC(N)=O)NC(=O)OCc1ccccc1)C(=O)NCc1ccccc1 | 2000 nM | 45 nM |
| CC(C)[C@H](NC(=O)OCc1ccccn1)C(=O)N[C@@H](Cc1ccccc1)[C@@H](O)[C@@H](NCc1ccccc1)C(=O)N[C@H](C(=O)NCc1ccccc1)C(C)C | 350 nM | 8.6 nM |

| Compound | IC50 [1] | Ki [2] |
| --- | --- | --- |
| CC(C)[C@H](NC(=O)OCc1ccccc1)C(=O)N[C@@H](Cc1ccccc1)[C@@H](O)[C@@H](NCc1ccccc1)C(=O)N[C@H](C(=O)NCc1nc2ccccc2[nH]1)C(C)C | 140 nM | 13 nM |
| CC(C)[C@H](NC(=O)OCc1ccccc1)C(=O)N[C@@H](Cc1ccccc1)[C@@H](O)[C@@H](NCCc1ccccn1)C(=O)N[C@H](C(=O)NCc1ccccc1)C(C)C | > 3000 nM | 200 nM |
| CC(C)[C@H](NC(=O)OCc1ccccc1)C(=O)N[C@@H](Cc1ccccc1)[C@@H](O)[C@@H](NCc1cccc2ccccc12)C(=O)N[C@H](C(=O)NCc1ccccc1)C(C)C | > 3000 nM | 26 nM |
| CC(C)[C@H](NC(=O)OCc1ccccc1)C(=O)N[C@@H](Cc1ccccc1)[C@@H](O)[C@@H](NCc1ccccc1)C(=O)N[C@H](C(=O)NCCc1c[nH]c2ccccc12)C(C)C | > 3000 nM | 10.6 nM |
| CC(C)[C@H](NC(=O)OCc1ccccc1)C(=O)N[C@@H](Cc1ccccc1)[C@@H](O)[C@@H](SCc1ccccc1)C(=O)N[C@H](C(=O)NCc1ccccc1)C(C)C | 330 nM | 10 nM |
| CC(C)[C@H](NC(=O)OCc1ccccc1)C(=O)N[C@@H](Cc1ccccc1)[C@@H](O)[C@@H](NCCc1c[nH]c2ccccc12)C(=O)N[C@H](C(=O)NCc1ccccc1)C(C)C | > 3000 nM | 61 nM |
| CC(C)[C@H](NC(=O)OCc1ccccc1)C(=O)N[C@@H](Cc1ccccc1)[C@@H](O)[C@@H](NCc1ccccc1)C(=O)N[C@@H](CC(N)=O)C(=O)NCc1ccccc1 | > 3000 nM | 42 nM |
| CC(C)[C@H](NC(=O)OCc1ccccc1)C(=O)N[C@@H](Cc1ccccc1)[C@@H](O)[C@@H](Nc1ccc(-c2ccccc2)cc1)C(=O)N[C@H](C(=O)NCc1ccccc1)C(C)C | > 3000 nM | 59 nM |
| CC(C)[C@H](NC(=O)c1ccc2ccccc2n1)C(=O)N[C@@H](Cc1ccccc1)[C@@H](O)[C@@H](NCc1ccccc1)C(=O)N[C@H](C(=O)NCc1ccccc1)C(C)C | 1610 nM | 10.2 nM |
| CC(C)[C@H](NC(=O)OCc1ccccc1)C(=O)N[C@@H](Cc1ccccc1)[C@@H](O)[C@@H](Nc1ccccc1)C(=O)N[C@H](C(=O)NCc1ccccc1)C(C)C | 1340 nM | 6.9 nM |
| CC(C)[C@H](NC(=O)[C@H](NCc1ccccc1)[C@H](O)[C@H](Cc1ccccc1)NC(=O)[C@H](CO)NC(=O)OCc1ccccc1)C(=O)NCc1ccccc1 | 2500 nM | 153 nM |
| CC(C)[C@H](NC(=O)OCc1ccccc1)C(=O)N[C@@H](Cc1ccccc1)[C@@H](O)[C@@H](NCc1ccccc1)C(=O)N[C@H](C(=O)NCc1ccccn1)C(C)C | 1140 nM | 12 nM |
| CC(C)[C@H](NC(=O)OCc1ccccc1)C(=O)N[C@@H](Cc1ccccc1)[C@@H](O)[C@@H](NCc1ccc(Cl)cc1)C(=O)N[C@H](C(=O)NCc1ccccc1)C(C)C | 400 nM | 17 nM |
| CC(C)[C@H](NC(=O)OCc1ccccc1)C(=O)N[C@@H](Cc1ccccc1)[C@@H](O)[C@@H](NC1CCCCC1)C(=O)N[C@H](C(=O)NCc1ccccc1)C(C)C | 940 nM | 33.5 nM |
| CC(C)[C@H](NC(=O)[C@H](NCc1ccccc1)[C@H](O)[C@H](Cc1ccccc1)NC(=O)[C@@H](NC(=O)N(C)Cc1nc2ccccc2[nH]1)C(C)C)C(=O)NCc1ccccc1 | 270 nM | 10.2 nM |
